# KCNQ1 block – human KCNQ1 channel inhibition; P51787; CHO-K1 KCNQ1, FluxOR thallium flux fluorescence; active compounds read high; B-score at 10 µM; 1.3% of 310,000 active; AID 2642;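 active = compounds whose thallium flux B-score, printed positive for inhibition, exceeds three library SD while starting fluorescence stays within three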;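 also: channel opened by potassium depolarization with thallium stimulus after 20 min compound exposure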
# Target sequence (P51787 whole entry, looked up): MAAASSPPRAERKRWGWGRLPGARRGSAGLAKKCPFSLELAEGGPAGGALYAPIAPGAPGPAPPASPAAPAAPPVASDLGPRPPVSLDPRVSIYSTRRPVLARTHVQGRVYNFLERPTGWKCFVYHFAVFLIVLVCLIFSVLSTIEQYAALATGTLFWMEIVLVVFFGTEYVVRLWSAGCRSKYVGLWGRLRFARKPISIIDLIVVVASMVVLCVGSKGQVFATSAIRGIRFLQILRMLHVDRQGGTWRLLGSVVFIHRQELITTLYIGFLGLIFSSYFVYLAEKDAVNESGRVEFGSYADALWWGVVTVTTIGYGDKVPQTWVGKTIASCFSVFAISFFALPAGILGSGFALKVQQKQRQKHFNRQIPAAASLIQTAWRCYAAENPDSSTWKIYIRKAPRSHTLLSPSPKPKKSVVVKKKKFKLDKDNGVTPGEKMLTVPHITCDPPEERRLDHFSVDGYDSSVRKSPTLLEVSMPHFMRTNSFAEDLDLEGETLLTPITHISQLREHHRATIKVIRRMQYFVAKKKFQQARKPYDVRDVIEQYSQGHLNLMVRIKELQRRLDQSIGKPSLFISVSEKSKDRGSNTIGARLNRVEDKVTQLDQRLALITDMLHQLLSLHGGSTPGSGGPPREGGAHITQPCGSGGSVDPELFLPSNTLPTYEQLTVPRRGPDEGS
# KCNQ1 act – human KCNQ1 channel potentiation or activation; P51787; CHO-K1 KCNQ1, thallium flux FluxOR fluorescence; active compounds read high; B-score at 10 µM; 0.35% of 310,000 active; AID 2648;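 active = fluorescence ratio B-score, a plate-corrected score, at least three library SD, with initial intensity B-score within 5 SD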
#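 Medium – assay buffer, equal DMSO in all wells · Material – CHO-K1 cell line with stable KCNQ1 potassium channel expression · Signal – kinetic FluxOR thallium fluorescence, 10-s 1-Hz baseline, 110-s post-stimulus read · Compound – single concentration per compound, DMSO matched to controls · Schedule – 37 °C overnight plating, 90-min dark dye load, 20-min compound pretreatment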
# KCNK9 block – inhibitors of human KCNK9 two-pore domain potassium channel; AID 488922; 1.2% of 310,000 active; B-score at 10 µM; HEK293 KCNK9, FluxOR thallium flux fluorescence; active compounds read low;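 active = ratio B-score over 3 SD below the library mean, with starting fluorescence within 5 SD of its mean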;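 also: negative B-score means less thallium flux so channel inhibition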
# KCNK3 inh – human KCNK3 channel inhibition, primary screen | O14649 | CHO-KCNK3 thallium flux, FluxOR fluorescence; active compounds read low | B-score at 10 µM | 0.84% of 340,000 active;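 active = B-score under library mean minus 4 SD, starting fluorescence ratio at most library mean plus 5 SD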;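 also: more negative B-score means stronger inhibition of thallium flux through KCNK3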
# hERG protect – shields human hERG channel from block by proarrhythmic agents; Q12809; CHO-hERG, FluxOR thallium flux, dofetilide IC70 present; activation (rescue from dofetilide block), less the hit threshold, % at 10 µM; 0.51% of 310,000 active; AID 1511;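 active = activation above the mean of controls blocked by dofetilide plus 5 SD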;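 also: thallium influx through hERG after potassium depolarization seen as dye fluorescence rise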
# KCNK9 block conf – confirmation of human KCNK9 potassium channel inhibitors; shares compounds with KCNK9 block; HEK293 KCNK9 cells, FluxOR thallium flux fluorescence; inhibition, % at 10 µM; 43% of 4,900 active; AID 492992;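 active = thallium signal inhibited by more than 5 SD of the compound-free buffer control wells, on both duplicate plates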
# Kir21 sel – mouse Kir2.1 off-target activity of KCNK9 modulators; shares compounds with KCNK9 block; Kir2.1 cells, FluxOR thallium flux fluorescence; inhibition, % at 10 µM; 4% of 4,900 active; AID 492993;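 active = thallium signal drop more than 5 SD beyond the mean of the no-compound control wells, seen in both duplicate plates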;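 also: signal is fluorescence rise after thallium addition divided by baseline fluorescence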
# HEK293 Tl ctr – second counter-screen for KCNK9 modulators: effect in non-induced cells; inhibition, % at 10 µM; non-induced KCNK9-HEK293, FluxOR thallium flux; shares compounds with KCNK9 block; AID 492997; 40% of 4,900 active;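 active = thallium signal drop beyond 5 SD of the untreated control mean, on both duplicate plates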
# Hits are given with their value; – = inactive; · = no result shown. An excerpt weighted towards active compounds, which were near 3.1% of everything screened.
SMILES,KCNQ1 block,KCNQ1 act,KCNK9 block,KCNK3 inh,hERG protect,KCNK9 block conf,Kir21 sel,HEK293 Tl ctr
O=C1CC2(CCN(C(=O)c3cccc(Br)c3)CC2)Oc2ccccc21,–,–,–,–,–,·,·,·
CCCn1c(=O)c(C(=O)NCc2ccccc2)c(O)c2ccccc21,–,–,–,–,–,·,·,·
COc1ccc(-c2n(CC(=O)OC3CC(C)CCC3C(C)C)c3ccccc3[n+]2C)cc1 (stereo not given),11,–,-17,–,–,73%,80%,–
CCCCCc1ccc(OCCC[n+]2ccccc2)c(CCCCC)c1,–,–,–,–,–,·,·,·
Clc1ccc(C(c2nnnn2C2CCCCC2)N(Cc2cccnc2)Cc2ccco2)cc1 (stereo not given),–,–,-11.3,–,–,–,–,45.0%
Cc1nn(Cc2ccccc2)c(C)c1C(=O)OCC(=O)c1cc(C)n(CC(F)(F)F)c1C,–,–,–,–,–,–,–,–
COc1ccc(C(=O)NCc2ccc(N3CCN(C(=O)OC(C)(C)C)CC3)cc2)cc1,–,–,–,–,–,–,–,–
CCOc1ccccc1NC(=O)c1ccc(Cl)c(NC(=O)CC(c2ccccc2)c2ccccc2)c1,–,–,-9.9,–,–,49%,–,30%
CC1=CC(C/C(C)=C/COc2ccc3ccc(=O)oc3c2)OC1=O (stereo not given),–,–,–,–,–,·,·,·
Cc1cc(/C=N/NC(=O)c2c(Br)cnn2C)c(C)n1-c1cccc(Br)c1,–,–,-12,–,–,54%,–,29%
COc1ccc(-n2c(C)cc(-c3csc(NC(=O)c4ccc(S(=O)(=O)N(C)C)cc4)n3)c2C)cc1,–,–,–,–,–,·,·,·
COc1ccc(C2=NS(=O)(=O)N(C)C(C(=O)NC3CCCCC3)=C2)cc1OC,–,–,–,–,–,·,·,·
O=C(Nc1ccc(Cl)cc1C(=O)Nc1ccc(Br)cn1)c1ccco1,–,–,-11.6,–,–,53.0%,–,–
CC(NC(=O)C1CCN(C(=O)c2ccc(F)cc2)CC1)c1ccc(S(N)(=O)=O)cc1 (stereo not given),·,·,·,–,·,·,·,·
C=CCn1c(SCc2csc(C)n2)nc2sc3c(c2c1=O)CCCCC3,–,–,–,–,–,·,·,·
O=C(CN1CCN(CC(=O)Nc2ccc3c(c2)OC2(CCCCC2)O3)CC1)Nc1cccc(F)c1,·,·,·,–,·,·,·,·
Cc1ccccc1N1CCN(C2CCCN(C(=O)c3ccc(Cl)s3)C2)CC1 (stereo not given),–,–,–,–,–,–,–,–
O=C(Nc1ccc(Br)cc1)C1CCN(C(=O)c2ccc(F)cc2)CC1,–,–,–,–,–,–,–,–
CCOC(=O)C1=C(C)N=C2SC(C)C(=O)N2C1c1ccc(OC(C)=O)c(OC)c1 (stereo not given),–,–,-14.5,–,–,63.0%,–,33.5%
CCN(CC)CCOc1ccc(/C(=C(/Cl)c2ccccc2)c2ccccc2)cc1,8,–,–,–,–,–,–,–
CCC1=NN(C(=O)c2cccc(Br)c2)C(O)(c2ccc(Br)cc2)C1 (stereo not given),8,–,-10,–,–,42.0%,–,25.5%
COc1ccccc1NOC(=O)CCOc1ccccc1,·,·,·,–,·,·,·,·
Cc1ccc2c(CN(C)Cc3cccc(F)c3)cc(=O)oc2c1,–,–,–,–,–,·,·,·
O=C(CCCn1c(=O)oc2ccccc21)N1CCN(c2ccc(F)cc2)CC1,–,–,–,–,–,·,·,·
CCOC(=O)c1c(Cc2cccc(Cl)c2)c[nH]c1C,6,–,-10,–,–,68%,–,28%
SMILES,KCNQ1 block,KCNQ1 act,KCNK9 block,KCNK3 inh,hERG protect,KCNK9 block conf,Kir21 sel,HEK293 Tl ctr
COc1ccc(CC(=O)NCc2nnc(SCc3ccc(C)cc3)n2C)cc1,–,–,–,–,–,·,·,·
Cc1cc(N2CCN(C)CC2)ccc1NC(=O)c1c2c(nc3ccccc13)CCN(Cc1ccccc1)C2,–,–,–,–,–,·,·,·
S=c1nc(-c2ccccc2)n(-c2ccccc2)[nH]1,–,–,–,–,–,·,·,·
CC(CCc1ccccc1)NC(=O)CN1C(=O)NC2(CCCCC2)C1=O (stereo not given),–,–,–,–,–,·,·,·
Cc1ccccc1Nc1nnc(SCc2cc([N+](=O)[O-])cc3c2OCOC3)s1,–,–,-8.9,–,–,–,–,–
COc1ccc(CCn2c(C)cc(C(=O)COC(=O)c3cnc(C)cn3)c2C)cc1,–,–,–,–,–,·,·,·
CC(C)CC1Nc2ncnc(N3CCCCC3)c2N(Cc2ccc(Br)cc2)C1=O (stereo not given),–,–,-14,–,–,76%,–,50%
CCOc1ccccc1NC(=O)COC(=O)CC(NC(N)=O)c1ccc(Cl)cc1 (stereo not given),–,–,–,–,–,·,·,·
Cc1oc2c(c1C(=O)c1ccccc1)C(=O)C(=O)c1ccccc1-2,–,–,–,–,–,·,·,·
CC(c1ccco1)N(C(=O)CSc1ccc(Br)cc1)c1ccccn1 (stereo not given),–,–,-8.9,-9.8,–,–,37%,38%
COc1ccc(-c2[nH]ncc2/C=C(/C#N)C(=O)NC2CCCCCC2)cc1,–,–,–,–,–,–,–,–
CC(=O)C1=C(C)NC(SCC(=O)c2ccc(F)cc2)=C(C#N)C1c1ccco1 (stereo not given),–,–,–,–,–,·,·,·
CCC1Nc2ncnc(N3CCCCC3)c2N(Cc2ccc(Br)cc2)C1=O (stereo not given),–,–,-11,–,–,58%,–,30%
CCOC(=O)C1=C(C)N=C2SCCC(=O)N2[C@@H]1/C=C/c1ccccc1,–,–,–,–,–,·,·,·
CCOc1cc(C(=O)NC(C)CCc2ccccc2)cc(OCC)c1OCC (stereo not given),–,–,–,–,–,–,–,–
Cc1cccc(CSCCNC(=O)c2ccc(N(C)S(=O)(=O)c3ccccc3)cc2)c1,7,–,–,–,–,–,–,–
COc1ccc(Cl)cc1Nc1nc(-c2sc(NC(=O)c3ccccc3)nc2C)cs1,–,–,–,·,–,·,·,·
C=C(C)COc1ccc(-c2ncnc(C(F)(F)F)c2-c2ccccc2)c(O)c1,–,–,–,–,–,·,·,·
CCOC(=O)C1CCCN(C(=O)Nc2c(-c3ccccc3)noc2C)C1 (stereo not given),–,–,–,–,–,·,·,·
O=C(CCc1ccccc1)n1nc(-c2ccccc2)nc1NCc1ccco1,–,–,-8.4,–,–,–,–,33%
N#C/C(=C\c1c(Cl)cccc1Cl)c1nc2ccccc2o1,–,–,–,–,–,–,–,–
COc1ccc(C2=NS(=O)(=O)N(C)C(C(=O)Nc3ccc4c(c3)OCO4)=C2)cc1,·,·,·,–,·,·,·,·
CCN(CC)c1ccc(/C=C/C(=O)C2C(=O)C=C(C)OC2=O)cc1 (stereo not given),–,–,-9.5,–,–,86%,101%,85%

# Screens: PubChem, Johns Hopkins Ion Channel Center
